Only some compounds are listed: those with a hit (about 2.7% of all), similar ones and a draw of the others.
Yeast lifespan up – yeast lifespan extension; S. cerevisiae growth with nicotinamide, OD615; deaD strain in restrictive glucose medium; inhibition of the nicotinamide effect, % at 10 µM; 130,000 tested, 0.68% active; AID 775;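 active means inhibition above a set limit, placed 3 SD over the median of all compounds, cut at about 26% in these data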;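 further: 0% = nicotinamide-treated wells and 100% = cells grown without nicotinamide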
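Buffer or medium: CSMM-D glucose medium, restrictive; test system: modified budding yeast, DeaD strain; compound: single dose 10 µM compound, 0.25% DMSO; schedule: culture preincubation 4 h, compound exposure 48 h, both 30 °C; detection: optical density (absorbance) at 615 nm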
Phagocyt inh – inhibitors of macrophage phagocytosis | J774A.1 macrophage IgG-bead phagocytosis, imaging | inhibition, % at 5 µM | 110,000 tested, 0.07% active;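 active means inhibition above the mean of the plate negative controls plus 5 SD, cut at about 13% in these data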;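 further: phagocytic index as fraction of beads internalized from green versus red external bead signal; plate controls were DMSO negative control for no effect and cytochalasin-D positive control for full effect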
Yeast growth inh – chemicals that inhibit yeast BB579 growth in restrictive medium (lifespan-shortening candidates); AID 804; inhibition, % at 10 µM; 140,000 tested, 0.51% active; S. cerevisiae BB579 growth, OD615, 48 h;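 active means inhibition above a set limit, 3 SD over the mean compound inhibition, cut at about 44% in these data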
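Test system: Saccharomyces cerevisiae DeaD strain BB579, replicative lifespan model yeast | Buffer or medium: Restrictive CSMM-D medium | Doses: One dose, 10 µM compound with 0.25% DMSO | Incubation: 48 h exposure, 30 °C | Detection: Culture absorbance at 615 nm | Control set: Amphotericin B at 10 µg/mL as positive control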
RAM network inh – yeast RAM network inhibition. S. cerevisiae dse1pr::URA3 reporter, 5-FOA growth OD615, 2 d; analog-sensitive cbk1-as2 kinase mutant strain. inhibition, % at 50 µM. 190,000 tested, 1.8% active. AID 868;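 active means inhibition above a set limit, 3 SD over mean compound inhibition, cut at about 8.4% in these data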;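 further: 0% = DMSO-only wells with no growth and 100% = 10 µM 1-NA-PP1 full growth; inhibition rescues growth on 5-FOA so higher OD means more RAM inhibition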
The depositor's hits bear a star; . = no result shown; + = active, no number.

SMILES	Yeast lifespan up	Phagocyt inh	Yeast growth inh	RAM network inh
CC1=C(C(=O)OCc2ccccc2)C(c2ccccc2)NC(=O)N1CCCCCC(=O)O (configuration not stated)	10	.	-50	10*
Nc1nc(CSc2ccc(Cl)cc2)nc(N2CCCCC2)n1	.	.	.	9.0*
COC(=O)Cn1c2ccccc2c2nc(C)sc21	-13	-2	49*	0
CC(C)(C)NC(=O)C(c1ccncc1)N(C(=O)c1csnn1)c1cccc2ccccc12 (configuration not stated)	.	.	.	0
O=S(=O)(Nc1nc2ccccc2nc1Cl)c1ccc2ccccc2c1	41*	-3	-31	6
O=C(O)c1cccc(NC(=O)c2ccc(Cl)c(S(=O)(=O)N3CCCCCC3)c2)c1	.	.	.	9.7*
COc1ccc(C(=O)c2cc(C(C)=O)c(Nc3ccccc3)s2)cc1	-4	-5	-45	9.1*
CCOC(=O)c1nnc(-c2ccccc2)nc1NCc1ccc(Cl)cc1	13	.	-28	10*
Cc1ccc(Nc2nc(N)nc(CN3CCN(c4ccccc4)CC3)n2)cc1Cl	-5	+	-26	1
CCc1cc(C(=O)OC)c(NC(=O)c2cc(Br)cs2)s1	-14	0	-33	10*
c1ccc2nc3ccccc3nc2c1	-8	.	60*	0
CCCCOc1ccc(NC(=S)Nc2cc(C)nc(SCCCC)n2)cc1	20	.	-29	9.6*
COc1ccc(OC)c(S(=O)(=O)N2CCC(C(=O)N3CCc4ccccc4C3)CC2)c1	-6	6	-10	2
C=CCOc1ccc(CNc2ccc(NC(=O)CC(C)C)cc2)cc1OC	-5	-4	-17	1
Cc1oc2c(cc(NS(=O)(=O)c3ccc4c5c(cccc35)C(=O)N4)c3ccccc32)c1C(=O)OC(C)C	-2	.	-41	9.2*
Cc1ccc(-n2c(C)cc(C(=O)COC(=O)c3ccc[nH]c3=O)c2C)cc1	-6	-13	93*	0
COCCn1c(N)c(N(Cc2ccccc2)C(=O)Cc2c(Cl)cccc2Cl)c(=O)[nH]c1=O	.	.	.	2
Cc1cc(NC(=O)NC(C(F)(F)F)C(F)(F)F)no1	.	.	.	3
N#CC1=C(N)NC(SCC(=O)c2ccccc2)=C(C#N)C12CCCC2	2	-2	-29	11*
Cc1ccc(-n2nc(C)c3c2OC(N)=C(C#N)C3c2ccoc2)cc1 (configuration not stated)	30*	1	-66	0
Cc1cc(NS(=O)(=O)c2ccc(CC(C)C)cc2)no1	50*	-2	-39	0
Cc1c(C(=O)C(=O)NCCCn2ccnc2)c2ccccc2n1C	.	.	.	1
Cc1cc(-c2ccco2)c(C#N)c2nc3ccccc3n12	-32	-1	89*	5
O=C(Nc1ccccc1N1CCN(C(=O)c2ccccc2)CC1)c1cc2ccccc2o1	4	1	-32	8.5*
CCOC(=O)c1cc(C)n(Cc2ccc(OCC)c(OC)c2)c1C	-5	-1	-32	-1
SMILES	Yeast lifespan up	Phagocyt inh	Yeast growth inh	RAM network inh
COCc1cc(C)nc(SCC(=O)Oc2ccc(Cl)cc2)c1C#N	.	.	.	3
O=S(=O)(c1ccccc1)N(Cc1nc(-c2ccccc2)no1)C1CCCCC1	-4	-1	-54	9.2*
c1cc2c(cc1C1CCCCC1)c1c3n2CCCNC3CCC1 (configuration not stated)	.	.	68*	-1
Clc1ccc(-c2cnc(Oc3ccccc3)nc2)cc1	-11	.	-23	2
CC1CN(CC(=O)Nc2ccccc2Sc2ccccc2)CC(C)O1 (configuration not stated)	27*	-9	4	0
CO/N=C/c1ccc(Oc2ccc(C)cc2)c([N+](=O)[O-])c1	.	.	.	0
CC(C)CN(CC(C)C)C(=O)C12CCC(C)(C(=O)C1)C2(C)C (configuration not stated)	-3	0	-46	1
COc1ccc(CCNC(=O)COC(=O)c2ccc(N3CCCC3=O)cc2)cc1OC	.	.	.	1
O=C(c1ccc(COc2ccccc2Br)o1)N1N=C(C(F)F)CC1(O)C(F)F (configuration not stated)	-2	-5	-15	5
CC(=O)c1ccc(N2Cc3ccccc3/C2=N\C(=O)Nc2ccc(Cl)cc2)cc1	3	-16	-51	5
Cc1ccc2c(c1)C(O)(CC(=O)/C=C/C=C/c1ccccc1)C(=O)N2 (configuration not stated)	-12	9	-38	0
CCN(c1ccccc1)S(=O)(=O)c1ccc(C(=O)Oc2ccc(C(C)=O)cc2)cc1	7	-12	-26	9.1*
Clc1ccccc1CSc1nnc(-c2ccncc2)o1	-20	2	10	0
Cc1ccnn2cc3c(=O)n(C)c(=O)n(C)c3c12	-31	.	64*	0
COc1ccc(NC(=O)Cn2c(=O)n(CC3CCCO3)c(=O)c3ccccc32)c(OC)c1 (configuration not stated)	.	.	.	5
COCCCN(C(=S)Nc1ccc(C)cc1Cl)C(C)c1ccncc1 (configuration not stated)	15	-4	-35	0
COc1cc(Cl)c(C)cc1NC(=O)CCCn1c(=O)oc2ccccc21	-2	-8	11	1
CC(C)c1ccc(-c2nc(N3CCCCC3)[nH]c(=O)c2C#N)cc1	-6	.	-31	3
Cc1ccc(S(=O)(=O)N2CCC(=O)N(C(COCc3cccc(Cl)c3)C(C)C)CC2)cc1 (configuration not stated)	4	.	-34	8.6*
CC(=O)/C=C1/SC(CC(=O)O)C(=O)N1c1ccccc1 (configuration not stated)	.	.	-21	1
C=C(C)COc1ccc(-c2n[nH]c(C)c2Oc2ccccc2OC)c(O)c1	-2	-1	-25	5
Cc1ccc(OC(=S)Nc2ccc(F)cc2)cc1	.	.	-14	1
Cc1c(-n2cc(C(=O)c3cc(Br)ccc3O)cc(C#N)c2=O)c(=O)n(-c2ccccc2)n1C	-19	-2	-41	0
CC1(C)CN(c2ccccc2)N(Cc2ccc(F)cc2)C1=O	-1	.	-56	0
COc1cccc(NC(=O)NCc2ccccc2F)c1	.	.	.	0
SMILES	Yeast lifespan up	Phagocyt inh	Yeast growth inh	RAM network inh
O=C(/C=C/c1ccco1)Nc1ccc(-c2nc3ccccc3[nH]2)cc1	-4	-3	-8	2
CC[n+]1c(/C=C/Nc2ccccc2)sc2ccccc21	5	-2	-9	0
COC(=O)c1ccccc1NS(=O)(=O)c1ccc2c3c(cccc13)C(=O)N2	.	-1	.	.
Cc1ccc(-c2csc3ncnc(NS(=O)(=O)c4ccc(Cl)cc4)c23)cc1	6	-2	-32	9.2*
CN=C(Nc1ccc(C(=O)OC)s1)c1ccc(Cl)cc1	.	.	.	1
CCN(CC(=O)NC(C)(C)C)C(=O)c1ccc2c(c1)S(=O)(=O)c1ccccc1C2=O	.	.	.	-1
Cc1ccc2nc(-c3ccc(NS(=O)(=O)c4ccc(F)c(F)c4)cc3)sc2c1	-7	-5	68*	5
Cc1ccc2occ(C(c3nnnn3Cc3ccccc3)N3CCOCC3)c(=O)c2c1 (configuration not stated)	26*	0	-42	2
CCc1ccc2c(c1)CCCN2C(=O)c1ccccc1C(=O)O	34*	1	-42	0
CC1C(C(=O)Nc2ccccc2)CCCC1(C)C(=O)O (configuration not stated)	-5	1	-4	0

From PubChem
